Results published in ChEMBL document CHEMBL3865838, “Ceylonamides A-F, Nitrogenous Spongian Diterpenes That Inhibit RANKL-Induced Osteoclastogenesis, from the Marine Sponge Spongia ceylonensis” (J Nat Prod, 2016).
pIC50: −log10 of the molar value. Calls of active or inactive are those of the source. The rule behind the calls is not given here.

Legend:
[1] = Inhibition of RANKL-stimulated osteoclastogenesis in mouse RAW264 cells assessed as reduction in TRAP activity after 4 days in presence of RANKL; format: functional, cell-based
Outline: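 Murine RAW264 cells differentiated with RANKL (50 ng/mL) for 4 days, with or without compound at a range of concentrations. TRAP activity was read as absorbance at 405 nm, and the IC50 was taken from inhibition of RANKL-induced TRAP up-regulation. Cytotoxicity toward RAW264 cells was also checked.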

[2] = Cytotoxicity against mouse RAW264 cells assessed as cell survival at 5 uM relative to control; format: toxicity; details: read-out: Survival
RAW264 [3] = assay: Inhibition of RANKL-stimulated osteoclastogenesis in mouse RAW264 cells assessed reduction in TRAP-positive multinucleated cells at 20 uM after 4 days in presence of RANKL by TRAP-staining based microscopic analysis; format: functional, cell-based
Outline: (§1)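 RAW264 cells were treated with RANKL (50 ng/mL) plus compound at 10 or 20 μM, or without compound, for 4 days. They were then stained with TRAP-staining solution, which stains positive cells red. TRAP-positive multinuclear cells (≥3 nuclei) were counted by microscopy.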

RAW264 [4] = assay: Inhibition of RANKL-stimulated osteoclastogenesis in mouse RAW264 cells assessed reduction in TRAP-positive multinucleated cells at 10 uM after 4 days in presence of RANKL by TRAP-staining based microscopic analysis; format: functional, cell-based; outline: as §1

Row | Structure (SMILES) | pIC50 [1] | viability at 5 µM [2] | inhibition (RAW264 [3]) | inhibition (RAW264 [4])
1 | CC(C)CN1CC2=C(CC[C@@H]3[C@@]4(C)CCC[C@](C)(C(=O)O)[C@@H]4CC[C@@]23C)C1=O | < 4.30 | 100% |  | 
2 | CO[C@H]1O[C@@H](OC)C2=C1CC[C@@H]1[C@@]3(C)CCC[C@](C)(C(=O)O)[C@@H]3CC[C@@]21C | < 4.30 | 98% |  | 
3 | CC(C)CN1CC2=C(C1=O)[C@]1(C)CC[C@@H]3[C@](C)(CCC[C@]3(C)C(=O)O)[C@H]1CC2 | < 4.30 | 100% |  | 
4 | CC(C)CCN1CC2=C(CC[C@@H]3[C@@]4(C)CCC[C@](C)(C(=O)O)[C@@H]4CC[C@@]23C)C1=O | 4.74 | 87% | Active | 
5 | C[C@]12CCC[C@](C)(C(=O)O)[C@@H]1CC[C@@]1(C)C3=C(CC[C@H]21)C(=O)N(CCc1ccccc1)C3 | 4.89 | 100% |  | Active
6 | C[C@]12CCC[C@](C)(C(=O)O)[C@@H]1CC[C@@]1(C)C3=C(CC[C@H]21)CNC3=O | < 4.30 | 100% |  | 
7 | C[C@]12CC(=O)[C@@H](O)[C@](C)(CO)[C@@H]1CC[C@@]1(C)c3cocc3CC[C@H]21 [SPONGIADIOL] | < 4.30 | 97% |  | 
8 | C[C@]12CCC[C@](C)(C(=O)O)[C@@H]1CC[C@@]1(C)c3cocc3CC[C@H]21 | < 4.30 | 100% |  | 
9 | C[C@]12CCC[C@](C)(C(=O)O)[C@@H]1CC[C@@]1(C)C3=C(CC[C@H]21)CN(CCc1ccccc1)C3=O | < 4.30 | 97% |  | 
10 | C[C@]12C[C@@H](O)C(=O)[C@](C)(CO)[C@@H]1CC[C@@]1(C)c3cocc3CC[C@H]21 [ISOSPONGIADIOL] | < 4.30 | 96% |  | 
11 | CC(C)CCN1CC2=C(C1=O)[C@]1(C)CC[C@@H]3[C@](C)(CCC[C@]3(C)C(=O)O)[C@H]1CC2 | < 4.30 | 100% |  | 
